Target: T1, KDAC8 (Homo sapiens, UniProt Q9BY41)
T1 sequence (Q9BY41 1-377): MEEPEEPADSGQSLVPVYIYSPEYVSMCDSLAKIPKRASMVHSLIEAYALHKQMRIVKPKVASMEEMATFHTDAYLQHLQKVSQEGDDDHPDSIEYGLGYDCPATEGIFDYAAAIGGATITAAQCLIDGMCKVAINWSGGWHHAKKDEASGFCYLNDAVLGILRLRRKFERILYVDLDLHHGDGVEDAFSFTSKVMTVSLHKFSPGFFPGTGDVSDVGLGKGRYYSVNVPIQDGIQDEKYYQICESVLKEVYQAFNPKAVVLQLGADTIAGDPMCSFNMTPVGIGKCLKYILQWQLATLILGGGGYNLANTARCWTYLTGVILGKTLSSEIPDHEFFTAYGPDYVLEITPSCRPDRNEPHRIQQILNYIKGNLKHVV
Assay: KDAC8 endpoint in vitro deacetylation activity assay
Format: biochemical
Conditions: low ionic strength buffer; 200 nM KDAC8, 100 μM peptide, 25 °C, 15-60 min; average of n≥3; limit of reliable detection 0.0004 s^−1
In short: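 KDAC8 carried a C-terminal His6 tag. It was expressed in ExpiSf9 cells after bacmid transfection (28 °C, 5 days, then 2 days of suspension amplification) and purified on cobalt (TALON) affinity resin. Peptides were N-terminally acetylated and C-terminally amidated. Buffer was 30 mM potassium phosphate pH 7.6 with 5% glycerol and no KCl. Product was detected with fluorescamine, and endpoint activity was averaged.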

Substance	Specific activity of KDAC8 with biologically relevant putative KDAC substrates
AARK^acSAP	0.0026 ± 0.0002 s^−1
APRK^acQLA	0.00163 ± 0.00014 s^−1
EIGK^acTLA	- (- indicates no activity above the limit of reliable detection (0.0004 s^−1).)
EVGK^acLLN	- (- indicates no activity above the limit of reliable detection (0.0004 s^−1).)
GALK^acAPS	- (- indicates no activity above the limit of reliable detection (0.0004 s^−1).)
GTAK^acSVT	- (- indicates no activity above the limit of reliable detection (0.0004 s^−1).)
GVGK^acYIN	0.0007 ± 0.0004 s^−1
ITGK^acPSG	- (- indicates no activity above the limit of reliable detection (0.0004 s^−1).)
LGGK^acQRA	- (- indicates no activity above the limit of reliable detection (0.0004 s^−1).)
LSGK^acGNP	- (- indicates no activity above the limit of reliable detection (0.0004 s^−1).)
PEAK^acSLL	- (- indicates no activity above the limit of reliable detection (0.0004 s^−1).)
QTAK^acDAG	- (- indicates no activity above the limit of reliable detection (0.0004 s^−1).)
SHLK^acAHL	- (- indicates no activity above the limit of reliable detection (0.0004 s^−1).)
SVRK^acGIM	0.0036 ± 0.0008 s^−1
TGGK^acAPR	- (- indicates no activity above the limit of reliable detection (0.0004 s^−1).)
